Results published in ChEMBL document CHEMBL1165886, “Synthesis, anticonvulsant and toxicity screening of newer pyrimidine semicarbazone derivatives” (Eur J Med Chem, 2010).
Calls of active or inactive are those of the source. No cut-off for these calls is given here.

Experiments:
Mus musculus [1] = assay: Anticonvulsant activity in ip dosed Albino mouse assessed as protection against maximal electric shock-induced seizure after 0.5 hrs; format: functional
Method in brief: (§1)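 Mice given test compound i.p. in polyethylene glycol at 30, 100 and 300 mg/kg; corneal electrodes delivered 50 mA, 60 Hz for 0.25 s at 0.5 h and 4.0 h after dosing. Protection scored as abolition of hind limb tonic extension.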

Mus musculus [2] = assay: Anticonvulsant activity in ip dosed Albino mouse assessed as protection against maximal electric shock-induced seizure after 4 hrs; format: functional; method in brief: as §1
Mus musculus [3] = assay: Anticonvulsant activity in ip dosed Albino mouse assessed as protection against scPTZ-induced seizure after 4 hrs; format: functional
Method in brief: (§2)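 Test compound given i.p. in polyethylene glycol at 30, 100 and 300 mg/kg. Pentylenetetrazole 75 mg/kg, as a 0.5% solution, injected subcutaneously in the posterior midline. Animals examined 0.5 h and 4 h after dosing. Value is the minimum dose active in half or more of the mice; dash means no activity at maximum dose.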

Mus musculus [4] = assay: Anticonvulsant activity in ip dosed Albino mouse assessed as protection against scPTZ-induced seizure after 0.5 hrs; format: functional; method in brief: as §2
Mus musculus [5] = species: Mus musculus; assay: Hepatotoxicity in Albino mouse assessed as change in SGPT level; format: toxicity, organism-based; conditions: in vivo
Method in brief: (§3)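 Serum alkaline phosphatase, SGOT and SGPT levels measured in treated mice versus control; transaminases estimated by the Reitman–Frankel method. Results given as mean ± SEM.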

Mus musculus [6] = species: Mus musculus; assay: Hepatotoxicity in Albino mouse assessed as change in SGOT level; format: toxicity, organism-based; conditions: in vivo; method in brief: as §3
Mus musculus [7] = assay: Neurotoxicity in Albino mouse assessed as minimal motor impairment at 300 mg/kg, ip after 0.5 hrs by rotarod test; format: toxicity, organism-based; design: dose 300 mg/kg, route intraperitoneal; conditions: in vivo
Method in brief: (§4)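 Mice pretrained on an accelerating rotorod, 3.2 cm diameter, rotating at 10 rpm. Test compound given i.p. in polyethylene glycol at 30, 100 and 300 mg/kg; examined at 0.5 h and 4 h. Neurotoxicity = inability to hold equilibrium on the rod for at least 1 min in each trial. Minimum dose affecting half or more of mice reported.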

Mus musculus [8] = species: Mus musculus; assay: Hepatotoxicity in Albino mouse assessed as globulin level measured per 100 mL (RVb = 0.24 +/- 0.03 g); format: toxicity, organism-based; conditions: in vivo
Mus musculus [9] = species: Mus musculus; assay: Hepatotoxicity in Albino mouse assessed as change in alkaline phosphatase level; format: toxicity, organism-based; conditions: in vivo; method in brief: as §3
Mus musculus [10] = species: Mus musculus; assay: Hepatotoxicity in Albino mouse assessed as albumin level measured per 100 mL (RVb =1.45 +/- 0.06 g); format: toxicity, organism-based; conditions: in vivo
Mus musculus [11] = species: Mus musculus; assay: Hepatotoxicity in Albino mouse assessed as total protein level measured per 100 mL (RVb = 1.69 +/- 0.05 g); format: toxicity, organism-based; conditions: in vivo
[12] = Neurotoxicity in ip dosed Albino mouse assessed as minimal motor impairment after 4 hrs by rotarod test; format: toxicity, organism-based; conditions: in vivo; method in brief: as §4
Mus musculus [13] = assay: Anticonvulsant activity in Albino mouse assessed as protection against scPTZ-induced seizure at 300 mg/kg, ip after 4 hrs; format: functional, organism-based; design: dose 300 mg/kg; method in brief: as §2
Mus musculus [14] = assay: Anticonvulsant activity in Albino mouse assessed as protection against scPTZ-induced seizure at 300 mg/kg, ip after 0.5 hrs; format: functional, organism-based; design: dose 300 mg/kg; method in brief: as §2
Mus musculus [15] = assay: Anticonvulsant activity in Albino mouse assessed as protection against maximal electric shock-induced seizure at 300 mg/kg, ip after 4 hrs; format: functional, organism-based; design: dose 300 mg/kg; method in brief: as §1
[16] = Neurotoxicity in ip dosed Albino mouse assessed as minimal motor impairment after 0.5 hrs by rotarod test; format: toxicity, organism-based; conditions: in vivo; method in brief: as §4
Mus musculus [17] = assay: Anticonvulsant activity in Albino mouse assessed as protection against maximal electric shock-induced seizure at 300 mg/kg, ip after 0.5 hrs; format: functional, organism-based; design: dose 300 mg/kg; method in brief: as §1
Mus musculus [18] = assay: Neurotoxicity in Albino mouse assessed as minimal motor impairment at 300 mg/kg, ip after 4 hrs by rotarod test; format: toxicity, organism-based; design: dose 300 mg/kg, route intraperitoneal; conditions: in vivo; method in brief: as §4

Row | SMILES | ED50 (Mus musculus [1]) | ED50 (Mus musculus [2]) | ED50 (Mus musculus [3]) | ED50 (Mus musculus [4]) | TD50 at 4 h [12] | Activity (Mus musculus [13]) | Activity (Mus musculus [14]) | TD50 at 0.5 h [16] | Activity (Mus musculus [17]) | further results
1 | C/C(=N/NC(=O)Nc1nc(-c2ccc(C)cc2)cc(-c2ccc(F)cc2)n1)c1ccc(Cl)cc1 | 30 mg/kg | 100 mg/kg | 300 mg/kg | 100 mg/kg | 300 mg/kg |  |  |  |  | Activity (Mus musculus [5]): Non-toxic; Activity (Mus musculus [6]): Non-toxic; Activity (Mus musculus [7]): Non-toxic; Activity (Mus musculus [8]): 0.31 g; Activity (Mus musculus [9]): Non-toxic; Activity (Mus musculus [10]): 1.62 g; Activity (Mus musculus [11]): 1.93 g
2 | COc1ccc(-c2cc(-c3ccc(F)cc3)nc(NC(=O)N/N=C\c3cccc(Cl)c3)n2)cc1OC | 300 mg/kg | 300 mg/kg |  |  |  | inactive | inactive |  |  | 
3 | COc1ccc(-c2cc(-c3ccc(Cl)cc3)nc(NC(=O)N/N=C(/C)c3ccc(C)cc3)n2)cc1 | 300 mg/kg |  |  |  |  | inactive | inactive |  |  | Activity (Mus musculus [15]): inactive
4 | COc1ccc(-c2cc(-c3ccc(Cl)cc3)nc(NC(=O)N/N=C\c3cccc(Cl)c3)n2)cc1OC | 100 mg/kg | 300 mg/kg | 300 mg/kg |  | 300 mg/kg |  | inactive | 300 mg/kg |  | 
5 | COc1ccc(-c2cc(-c3ccc(F)cc3)nc(NC(=O)N/N=C\c3ccccc3[N+](=O)[O-])n2)c(OC)c1 | 300 mg/kg |  | 300 mg/kg |  |  |  | inactive |  |  | Activity (Mus musculus [15]): inactive
6 | COc1ccc(-c2cc(-c3ccc(Cl)cc3)nc(NC(=O)N/N=C(/C)c3ccccc3Cl)n2)cc1 |  |  | 300 mg/kg |  |  |  | inactive |  | inactive | Activity (Mus musculus [15]): inactive
7 | COc1ccc(-c2cc(-c3ccc(Cl)cc3)nc(NC(=O)N/N=C\c3ccccc3[N+](=O)[O-])n2)c(OC)c1 |  | 300 mg/kg |  |  |  | inactive | inactive |  | inactive | 
8 | C/C(=N/NC(=O)Nc1nc(-c2ccc(C)cc2)cc(-c2ccc(Cl)cc2)n1)c1ccc(Cl)cc1 | 30 mg/kg | 300 mg/kg | 300 mg/kg | 300 mg/kg |  |  |  |  |  | Activity (Mus musculus [5]): Non-toxic; Activity (Mus musculus [6]): Non-toxic; Activity (Mus musculus [18]): Non-toxic; Activity (Mus musculus [7]): Non-toxic; Activity (Mus musculus [8]): 0.19 g; Activity (Mus musculus [9]): Non-toxic; Activity (Mus musculus [10]): 1.52 g; Activity (Mus musculus [11]): 1.71 g
9 | C/C(=N/NC(=O)Nc1nc(-c2ccc(F)cc2)cc(-c2ccc([N+](=O)[O-])cc2)n1)c1ccc(C)cc1 | 100 mg/kg | 300 mg/kg | 300 mg/kg | 300 mg/kg | 300 mg/kg |  |  |  |  | Activity (Mus musculus [7]): Non-toxic
10 | COc1ccc(-c2cc(-c3ccc(F)cc3)nc(NC(=O)N/N=C\c3ccccc3Cl)n2)c(OC)c1 |  | 300 mg/kg |  |  |  | inactive | inactive |  | inactive | 
11 | COc1ccc(-c2cc(-c3ccc(F)cc3)nc(NC(=O)N/N=C\c3ccc([N+](=O)[O-])cc3)n2)cc1OC | 100 mg/kg | 300 mg/kg |  | 300 mg/kg | 300 mg/kg | inactive |  |  |  | Activity (Mus musculus [7]): Non-toxic
12 | CCC1(C)CC(=O)NC1=O (stereo unspecified) [ETHOSUXIMIDE] |  |  | 300 mg/kg | 100 mg/kg |  |  |  |  | inactive | Activity (Mus musculus [18]): Non-toxic; Activity (Mus musculus [15]): inactive; Activity (Mus musculus [7]): Non-toxic
13 | COc1ccc(-c2cc(-c3ccc(Cl)cc3)nc(NC(=O)N/N=C\c3ccccc3Cl)n2)c(OC)c1 |  | 300 mg/kg |  |  |  | inactive | inactive |  | inactive | 
14 | COc1ccc(-c2cc(-c3ccc(F)cc3)nc(NC(=O)N/N=C(/C)c3ccc(C)cc3)n2)cc1 |  | 100 mg/kg |  | 300 mg/kg |  |  |  | 100 mg/kg | inactive | Activity (Mus musculus [18]): Non-toxic
15 | C/C(=N/NC(=O)Nc1nc(-c2ccc(Cl)cc2)cc(-c2ccc([N+](=O)[O-])cc2)n1)c1ccc(C)cc1 | 300 mg/kg | 300 mg/kg | 300 mg/kg |  |  |  | inactive |  |  | 
16 | O=C1NC(=O)C(c2ccccc2)(c2ccccc2)N1 [PHENYTOIN] | 30 mg/kg | 30 mg/kg |  |  | 100 mg/kg | inactive | inactive | 100 mg/kg |  | 
17 | C/C(=N/NC(=O)Nc1nc(-c2ccc(C)cc2)cc(-c2ccc(F)cc2)n1)c1ccc([N+](=O)[O-])cc1 | 100 mg/kg | 300 mg/kg | 300 mg/kg |  | 100 mg/kg |  | inactive | 100 mg/kg |  | 
18 | C/C(=N/NC(=O)Nc1nc(-c2ccc(C)cc2)cc(-c2ccc(Cl)cc2)n1)c1ccc([N+](=O)[O-])cc1 | 100 mg/kg | 300 mg/kg | 300 mg/kg | 300 mg/kg | 100 mg/kg |  |  | 100 mg/kg |  | 
19 | COc1ccc(/C(C)=N\NC(=O)Nc2nc(-c3ccc(F)cc3)cc(-c3ccc([N+](=O)[O-])cc3)n2)cc1 | 100 mg/kg |  | 300 mg/kg | 100 mg/kg |  |  |  | 300 mg/kg |  | Activity (Mus musculus [18]): Non-toxic; Activity (Mus musculus [15]): inactive
20 | COc1ccc(-c2cc(-c3ccc(Cl)cc3)nc(NC(=O)N/N=C\c3ccc([N+](=O)[O-])cc3)n2)cc1OC | 30 mg/kg | 100 mg/kg | 100 mg/kg | 100 mg/kg |  |  |  |  |  | Activity (Mus musculus [5]): Non-toxic; Activity (Mus musculus [6]): Non-toxic; Activity (Mus musculus [18]): Non-toxic; Activity (Mus musculus [7]): Non-toxic; Activity (Mus musculus [8]): 0.26 g; Activity (Mus musculus [9]): Non-toxic; Activity (Mus musculus [10]): 1.74 g; Activity (Mus musculus [11]): 2 g
21 | COc1ccc(/C(C)=N\NC(=O)Nc2nc(-c3ccc(Cl)cc3)cc(-c3ccc([N+](=O)[O-])cc3)n2)cc1 |  | 300 mg/kg |  |  |  | inactive | inactive |  | inactive | 
22 | CCC1(c2ccccc2)C(=O)NC(=O)NC1=O [PHENOBARBITAL] | 100 mg/kg | 30 mg/kg |  |  | 300 mg/kg | inactive | inactive | 100 mg/kg |  | 
